PMI act satM6P: increases human PMI activity with near-saturating mannose 6-phosphate; coupled PMI enzyme assay, resazurin fluorescence, 20 min; stronger effect = higher value; 1 = untreated enzyme, 0 = substrate-free blank; 0.34% of 190,000 active; activation factor at 20 µM; AID 1216;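 active = activation factor of 2 or more at 20 µM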
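Material: human phosphomannose isomerase with PGI, G6PDH, diaphorase coupling enzymes. Quantity: 15 ng/mL PMI. Medium: HEPES pH 7.4 buffer with MgCl2 and Tween-20. Reagent: Near-saturating mannose-6-phosphate, 1.0 mM. Compound: 20 µM single dose. Times: enzyme reaction with compound 20 min at room temperature. Detection: resorufin fluorescence at Ex 544/Em 590 nm.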
TNAP inh no acc: TNAP (human) inhibition, acceptor-free conditions. P05186. purified TNAP, CDP-star luminescence, 30 min. inhibition, % at 20 µM. 0.26% of 200,000 active. AID 1012;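 active = tissue-nonspecific alkaline phosphatase inhibition above about 50% at 20 µM in the single-dose screen, limit read from the data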;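 note: 0% = DMSO negative control and 100% = EDTA positive control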
Target sequence (P05186 whole entry, looked up): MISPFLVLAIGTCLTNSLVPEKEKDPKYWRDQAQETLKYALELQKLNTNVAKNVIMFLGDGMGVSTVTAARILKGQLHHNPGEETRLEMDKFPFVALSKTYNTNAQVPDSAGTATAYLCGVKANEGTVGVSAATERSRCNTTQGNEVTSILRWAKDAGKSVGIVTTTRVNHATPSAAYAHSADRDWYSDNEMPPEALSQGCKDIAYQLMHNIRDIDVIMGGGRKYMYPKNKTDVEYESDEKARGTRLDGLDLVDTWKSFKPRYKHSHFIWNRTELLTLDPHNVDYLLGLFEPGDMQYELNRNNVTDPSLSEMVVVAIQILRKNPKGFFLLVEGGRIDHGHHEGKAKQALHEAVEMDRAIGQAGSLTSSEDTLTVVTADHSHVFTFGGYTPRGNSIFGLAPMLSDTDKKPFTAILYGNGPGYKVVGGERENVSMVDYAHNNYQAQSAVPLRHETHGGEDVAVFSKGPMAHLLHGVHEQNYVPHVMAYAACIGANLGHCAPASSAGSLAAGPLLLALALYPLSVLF
TNAP act hi DEA: activators of human TNAP at high phosphate acceptor concentration. 200,000 tested, under 10 active. AID 1136. purified TNAP, CDP-star luminescence, 1 M DEA, 30 min; stronger effect = higher value; 0 = EDTA background, 1 = DMSO-only activity. activation factor at 20 µM;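 active = activation factor at least 2 at 20 µM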
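Measured by: Luminescent substrate turnover signal | Test system: Human TNAP | Input: TNAP 1/800 final | Dosing: 20 µM single point | Schedule: 30 min, room temperature | Controls: EDTA wells as negative control, DMSO wells as positive control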
TNAP inh hi DEA: TNAP (human) inhibition, high acceptor; 0.03% of 200,000 active; inhibition, % at 20 µM; AID 1135; purified TNAP, CDP-star luminescence, 1 M DEA;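 active = over 50% inhibition of tissue-nonspecific alkaline phosphatase at 20 µM in the single-dose screen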;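 note: plate controls were DMSO wells for no effect and EDTA-quenched wells as full inhibition for full effect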
PMI act: phosphomannose isomerase (human) activation; 0.005% of 190,000 active; activation factor at 20 µM; purified human PMI, coupled resazurin fluorescence, 20 min; stronger effect = higher value; 1 = vehicle control, 0 substrate-free wells;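 active = activation factor of 2 or more at 20 µM, relative to plate controls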
Rad51 HR inh: blocks human Rad51 in homologous recombination; Q06609; hRad51 DNA strand exchange, fluorescence dequenching; inhibition, % at 10 µM; 0.085% of 200,000 active; AID 1385;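 active = inhibition above 40% at the single screening dose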;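 note: 0% = DMSO control wells and 100% = blanks with heterologous ssDNA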
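Test system: preformed human Rad51 ssDNA filaments; also added: Donor/quencher-labelled 47-bp dsDNA substrate; doses: 10 µM final, single point; times: 37 °C 15-min filament assembly, 30-min compound preincubation, 15-min exchange; detection: FRET fluorescence dequenching, excitation 485 nm, emission 520 nm; read-out basis: Fluorescence-based percent inhibition, control- and blank-normalised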
Starred values were filed as active, the others as inactive. Most compounds without a hit are left out; they make up all but 0.6% or so of the library.

Results for O=C1NC(c2ccccc2)Nc2c1sc(=S)n2-c1ccccc1 (stereo not drawn) ?
PMI act satM6P: 2.2*; TNAP inh no acc: -9.3; TNAP act hi DEA: 1; TNAP inh hi DEA: -1.3; PMI act: 1.7; Rad51 HR inh: -7.0

What do the screens show for `COc1ccccc1C1C([N+](=O)[O-])=CC([N+](=O)[O-])=CN1C` (stereo not drawn)?
PMI act satM6P: 1; TNAP inh no acc: 21.7; TNAP act hi DEA: 0.9; TNAP inh hi DEA: 7.0; PMI act: 1.1; Rad51 HR inh: -0.5

How did O=S(=O)(c1cccc(S(=O)(=O)N2CCN(c3ncccn3)CC2)c1)N1CCOCC1 do in these assays?
PMI act satM6P: 1.1; TNAP inh no acc: -8.5; TNAP act hi DEA: 1; TNAP inh hi DEA: -3.1; PMI act: 1.1; Rad51 HR inh: -0.2

How did CCOC(=O)c1c(NC(=O)CSc2nnc(-c3cccnc3)n2Cc2ccco2)sc(C)c1C do in these assays?
PMI act satM6P: 0.8; TNAP inh no acc: -0.8; TNAP act hi DEA: 1; TNAP inh hi DEA: -0.8; PMI act: 0.9

Results for CN(C)/C=C/c1oc2ccc(O)cc2c1[N+](=O)[O-] ?
PMI act satM6P: 0.7; TNAP inh no acc: 47.6; TNAP act hi DEA: 0.5; TNAP inh hi DEA: 51.6*; PMI act: 0.9; Rad51 HR inh: -8.0

Results for O=C(Sc1nnnn1C1CCCCC1)c1cccs1 ?
PMI act satM6P: 2.2*; TNAP inh no acc: -9.4; TNAP act hi DEA: 1.1; TNAP inh hi DEA: -8.6; PMI act: 1.6; Rad51 HR inh: -5.3

Results for Oc1oc(C=Nc2ccc(F)cc2F)c2ccccc12 ?
PMI act satM6P: 2.3*; TNAP inh no acc: -14.5; TNAP act hi DEA: 1; TNAP inh hi DEA: -4.7; PMI act: 1.8; Rad51 HR inh: -10.3

What do the screens show for `Cc1ccnn2c(-c3ccccc3)c3c(=O)n(C)c(=O)n(C)c3c12`?
PMI act satM6P: 1; TNAP inh no acc: -1.1; TNAP act hi DEA: 1; TNAP inh hi DEA: -2.4; PMI act: 1; Rad51 HR inh: 2.5

How did O=C1C2C3C=CC(C3)C2C(=O)N1c1n[nH]c(-c2ccccc2)n1 (stereo not drawn) do in these assays?
PMI act satM6P: 1; TNAP inh no acc: 95.8*; TNAP act hi DEA: 1; TNAP inh hi DEA: -2.5; PMI act: 1; Rad51 HR inh: -8.2

How did Cc1onc(-c2c(Cl)cccc2Cl)c1C(=O)Nn1cnnc1 do in these assays?
PMI act satM6P: 0.9; TNAP inh no acc: -10.6; TNAP act hi DEA: 1.1; TNAP inh hi DEA: -10.7; PMI act: 1; Rad51 HR inh: 43.7*

What do the screens show for `Cc1cc(C)c2c(c1)[C@@H]1C=CC[C@@H]1[C@H](c1ccc(S(=O)(=O)N3CCOCC3)cc1)N2`?
PMI act satM6P: 2.2*; TNAP inh no acc: -8.7; TNAP act hi DEA: 1; TNAP inh hi DEA: 1.1; PMI act: 1.5

What do the screens show for `O=C1C=C(c2ccccc2)C[C@H](c2cccs2)[C@H]1n1nnc([N+](=O)[O-])n1`?
PMI act satM6P: 0.6; TNAP inh no acc: -15.5; TNAP act hi DEA: 1; TNAP inh hi DEA: -0.3; PMI act: 0.9; Rad51 HR inh: -2.5

What do the screens show for `O=C(NCCCO)c1nnc(Cc2c(F)cccc2Cl)o1`?
PMI act satM6P: 1.1; TNAP inh no acc: -7.6; TNAP act hi DEA: 1.1; TNAP inh hi DEA: -7.2; PMI act: 1.1; Rad51 HR inh: -5.9

Results for Cc1ccc2sc(C)[n+](CCC(C)S(=O)(=O)[O-])c2c1 (stereo not drawn) ?
PMI act satM6P: 1.1; TNAP inh no acc: -12.3; TNAP act hi DEA: 1; TNAP inh hi DEA: -1.9; PMI act: 1

How did CCN(CC)c1ccc(/C=N/NS(=O)(=O)c2ccc(C)c([N+](=O)[O-])c2)cc1 do in these assays?
PMI act satM6P: 1.4; TNAP inh no acc: -15.2; TNAP act hi DEA: 1; TNAP inh hi DEA: 0.0; PMI act: 1.1; Rad51 HR inh: -6.0

What do the screens show for `O=C(Nc1ccccc1)N1CCc2scc[n+]2-c2ccccc21`?
PMI act satM6P: 1; TNAP inh no acc: 69.7*; TNAP act hi DEA: 1; TNAP inh hi DEA: 0.3; PMI act: 1

What do the screens show for `O=C(CSc1n[nH]c(-c2ccccc2Cl)n1)NCc1cccc(C(=O)O)c1`?
PMI act satM6P: 1.1; TNAP inh no acc: 93.0*; TNAP act hi DEA: 1; TNAP inh hi DEA: -0.2; PMI act: 1; Rad51 HR inh: -7.6

Results for CCOC(=O)c1cc(NC(=O)c2ccc(OC)cc2)c(=O)oc1-c1ccccc1 ?
PMI act satM6P: 1; TNAP inh no acc: -8.6; TNAP act hi DEA: 1; TNAP inh hi DEA: -2.5; PMI act: 1; Rad51 HR inh: 3.9

Results for C=CCSc1n[nH]c(-c2ccc(OC)cc2)n1 ?
PMI act satM6P: 1; TNAP inh no acc: 80.0*; TNAP act hi DEA: 1; TNAP inh hi DEA: -3.0; PMI act: 0.9; Rad51 HR inh: 5.9

How did O=C(CCCN1CC=C(n2c(=O)[nH]c3ccccc32)CC1)c1ccc(F)cc1 do in these assays?
PMI act satM6P: 1.1; TNAP inh no acc: 62.8*; TNAP act hi DEA: 0.9; TNAP inh hi DEA: 6.6; PMI act: 1; Rad51 HR inh: -5.5

Results for COC(=O)c1cccc(S(=O)(=O)N2CCCC2)c1 ?
PMI act satM6P: 1; TNAP inh no acc: -10.1; TNAP act hi DEA: 1; TNAP inh hi DEA: -3.0; PMI act: 1.1; Rad51 HR inh: 3.2

What do the screens show for `COc1cc(OC)c(OC)cc1/C=N/NC(=O)c1cc(-c2cccn2C)n[nH]1`?
PMI act satM6P: 0.9; TNAP inh no acc: 85.4*; TNAP act hi DEA: 0.9; TNAP inh hi DEA: 10.1; PMI act: 0.9; Rad51 HR inh: 6.0

How did O=C(c1ccco1)N(Cc1ccccc1)Cc1ccccn1 do in these assays?
PMI act satM6P: 1; TNAP inh no acc: -2.0; TNAP act hi DEA: 1; TNAP inh hi DEA: 1.3; PMI act: 1.4; Rad51 HR inh: 13.3

How did COCCCn1c(SCC(=O)Nc2sc3c(c2C#N)CCCC3)nnc1-c1ccncc1 do in these assays?
PMI act satM6P: 1; TNAP inh no acc: 26.8; TNAP act hi DEA: 0.4; TNAP inh hi DEA: 55.2*; PMI act: 1.1; Rad51 HR inh: -3.7

How did Cc1c(-c2ccccc2)nc2ccccc2c1C(=O)Oc1ccc([N+](=O)[O-])cc1 do in these assays?
PMI act satM6P: 1; TNAP inh no acc: -10.9; TNAP act hi DEA: 1.1; TNAP inh hi DEA: -5.0; PMI act: 1; Rad51 HR inh: -2.7

How did Cc1[nH]n(-c2ccc([N+](=O)[O-])cc2)c(=O)c1C=NCC1CCCO1 (stereo not drawn) do in these assays?
PMI act satM6P: 0.9; TNAP inh no acc: -12.1; TNAP act hi DEA: 1.1; TNAP inh hi DEA: -5.2; PMI act: 0.9; Rad51 HR inh: 0.9

What do the screens show for `CC1(CCc2ccccc2)NC(=S)N(c2ccccc2)N1` (stereo not drawn)?
PMI act satM6P: 2.8*; TNAP inh no acc: 4.4; TNAP act hi DEA: 1; TNAP inh hi DEA: -4.0; PMI act: 1.5; Rad51 HR inh: 7.3

Assay outcomes (PubChem)
